# Reference: ChEMBL document CHEMBL5661979, “Pharmacological inhibition of BMK1 suppresses tumor growth through promyelocytic leukemia protein” (Cancer Cell, 2010)
# Experiments:
# Format in all cases: subcellular
# [1] = molecular target: Macrophage-stimulating protein receptor (Homo sapiens, UniProt Q04912); test: Inhibition of RON in human HeLa cells lysate at 50 uM pre incubated for 15 mins followed by ADP acyl phosphate probe addition and measured after 10 mins by LC-MS/MS analysis relative to control; details: time 25.0 min
# Macrophage-stimulating protein receptor, sequence (Q04912 25-304 limits assumed): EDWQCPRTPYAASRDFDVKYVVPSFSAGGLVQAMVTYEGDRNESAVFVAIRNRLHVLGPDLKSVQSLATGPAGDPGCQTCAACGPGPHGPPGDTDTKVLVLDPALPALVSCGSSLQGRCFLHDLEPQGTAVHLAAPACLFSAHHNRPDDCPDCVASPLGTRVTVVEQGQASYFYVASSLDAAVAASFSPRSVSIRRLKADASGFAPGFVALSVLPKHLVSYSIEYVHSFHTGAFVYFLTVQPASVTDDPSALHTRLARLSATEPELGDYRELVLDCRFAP
# Macrophage-stimulating protein receptor, sequence (Q04912 310-1400 limits assumed): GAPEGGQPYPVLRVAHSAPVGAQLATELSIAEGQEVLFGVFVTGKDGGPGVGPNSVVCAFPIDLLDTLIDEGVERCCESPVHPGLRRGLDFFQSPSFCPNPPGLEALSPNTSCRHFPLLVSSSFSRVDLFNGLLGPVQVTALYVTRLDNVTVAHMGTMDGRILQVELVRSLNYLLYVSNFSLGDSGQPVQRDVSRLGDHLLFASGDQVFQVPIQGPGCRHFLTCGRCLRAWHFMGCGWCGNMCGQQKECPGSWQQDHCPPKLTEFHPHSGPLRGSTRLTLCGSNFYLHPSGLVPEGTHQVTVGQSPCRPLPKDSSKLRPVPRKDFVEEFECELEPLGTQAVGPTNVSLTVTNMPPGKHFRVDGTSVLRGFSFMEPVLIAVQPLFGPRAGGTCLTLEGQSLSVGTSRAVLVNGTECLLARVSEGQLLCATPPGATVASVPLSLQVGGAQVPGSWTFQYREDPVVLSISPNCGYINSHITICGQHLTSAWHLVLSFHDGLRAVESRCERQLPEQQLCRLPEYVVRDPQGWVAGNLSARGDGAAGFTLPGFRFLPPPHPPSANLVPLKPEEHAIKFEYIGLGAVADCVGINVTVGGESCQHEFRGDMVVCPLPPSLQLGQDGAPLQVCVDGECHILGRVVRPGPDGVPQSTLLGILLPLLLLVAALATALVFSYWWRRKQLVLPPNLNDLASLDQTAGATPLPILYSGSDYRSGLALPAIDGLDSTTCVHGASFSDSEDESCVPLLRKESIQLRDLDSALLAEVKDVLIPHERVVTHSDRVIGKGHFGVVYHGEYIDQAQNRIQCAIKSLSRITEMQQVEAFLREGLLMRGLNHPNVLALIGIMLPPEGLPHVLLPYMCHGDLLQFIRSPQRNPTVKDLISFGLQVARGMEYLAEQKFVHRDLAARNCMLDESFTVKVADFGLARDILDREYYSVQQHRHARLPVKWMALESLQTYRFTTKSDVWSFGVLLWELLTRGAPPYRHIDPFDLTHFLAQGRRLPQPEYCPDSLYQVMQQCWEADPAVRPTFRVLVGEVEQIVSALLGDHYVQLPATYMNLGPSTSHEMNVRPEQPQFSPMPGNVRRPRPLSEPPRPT
# [2] = molecular target: T1, Serine/threonine-protein kinase Sgk3 (Homo sapiens) (UniProt Q96BR1); test: Inhibition of SGK3 in human HeLa cells lysate at 10 uM pre incubated for 15 mins followed by ATP acyl phosphate probe addition and measured after 10 mins by LC-MS/MS analysis relative to control; details: time 25.0 min
# T1 sequence (whole entry): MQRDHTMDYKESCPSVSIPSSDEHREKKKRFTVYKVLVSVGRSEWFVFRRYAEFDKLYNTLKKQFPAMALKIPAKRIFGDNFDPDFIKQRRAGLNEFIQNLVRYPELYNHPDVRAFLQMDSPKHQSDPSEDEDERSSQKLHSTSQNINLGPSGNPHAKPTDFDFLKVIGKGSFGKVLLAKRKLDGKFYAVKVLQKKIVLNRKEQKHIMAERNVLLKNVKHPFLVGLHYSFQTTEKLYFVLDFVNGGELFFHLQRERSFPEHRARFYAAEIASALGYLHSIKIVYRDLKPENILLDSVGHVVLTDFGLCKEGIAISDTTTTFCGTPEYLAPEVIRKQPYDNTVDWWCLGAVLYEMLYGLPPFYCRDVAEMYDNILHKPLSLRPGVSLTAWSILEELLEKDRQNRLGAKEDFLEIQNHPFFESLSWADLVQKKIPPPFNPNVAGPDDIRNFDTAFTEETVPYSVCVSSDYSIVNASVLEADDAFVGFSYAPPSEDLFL
# [3] = molecular target: Cyclin-dependent kinase 16 (Homo sapiens, UniProt Q00536); test: Inhibition of PCTAIRE1 in human HeLa cells lysate at 10 uM pre incubated for 15 mins followed by ADP acyl phosphate probe addition and measured after 10 mins by LC-MS/MS analysis relative to control; details: time 25.0 min
# Cyclin-dependent kinase 16, sequence (Q00536 whole entry): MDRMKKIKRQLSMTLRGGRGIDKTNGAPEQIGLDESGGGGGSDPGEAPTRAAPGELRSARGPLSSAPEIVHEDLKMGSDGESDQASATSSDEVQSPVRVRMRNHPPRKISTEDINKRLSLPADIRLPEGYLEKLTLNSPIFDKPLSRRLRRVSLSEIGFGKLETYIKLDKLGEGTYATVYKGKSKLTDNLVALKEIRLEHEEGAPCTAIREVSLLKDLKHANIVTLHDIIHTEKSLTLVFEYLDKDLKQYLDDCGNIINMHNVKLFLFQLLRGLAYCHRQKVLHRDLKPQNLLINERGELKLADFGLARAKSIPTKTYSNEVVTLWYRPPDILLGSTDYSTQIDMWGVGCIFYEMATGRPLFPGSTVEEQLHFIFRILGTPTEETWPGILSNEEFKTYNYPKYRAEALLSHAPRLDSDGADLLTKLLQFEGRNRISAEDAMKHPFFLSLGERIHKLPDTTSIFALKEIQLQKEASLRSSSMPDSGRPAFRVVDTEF
# [4] = molecular target: T2, Interleukin-1 receptor-associated kinase 4 (Homo sapiens) (UniProt Q9NWZ3); test: Inhibition of IRAK4 in human HeLa cells lysate at 50 uM pre incubated for 15 mins followed by ATP acyl phosphate probe addition and measured after 10 mins by LC-MS/MS analysis relative to control; details: time 25.0 min
# T2 sequence (whole entry): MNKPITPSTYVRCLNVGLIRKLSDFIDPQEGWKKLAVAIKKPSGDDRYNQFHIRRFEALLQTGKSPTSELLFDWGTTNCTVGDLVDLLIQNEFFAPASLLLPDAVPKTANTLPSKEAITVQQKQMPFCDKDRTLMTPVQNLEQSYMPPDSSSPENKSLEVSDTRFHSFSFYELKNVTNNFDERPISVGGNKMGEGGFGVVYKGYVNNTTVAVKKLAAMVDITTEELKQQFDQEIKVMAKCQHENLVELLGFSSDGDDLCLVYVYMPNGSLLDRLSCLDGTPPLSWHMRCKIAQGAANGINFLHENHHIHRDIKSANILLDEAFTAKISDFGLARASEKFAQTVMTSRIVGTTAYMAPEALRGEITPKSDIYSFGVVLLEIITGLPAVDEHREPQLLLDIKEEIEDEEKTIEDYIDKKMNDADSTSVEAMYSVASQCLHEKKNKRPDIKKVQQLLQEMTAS
# [5] = Inhibition of SRPK1/2 in human HeLa cells lysate pre incubated for 15 mins followed by ADP acyl phosphate probe addition and measured after 10 mins by LC-MS/MS analysis
# [6] = molecular target: Calcium/calmodulin-dependent protein kinase type II subunit gamma (Homo sapiens, UniProt Q13555); test: Inhibition of CAMK2g in human HeLa cells lysate pre incubated for 15 mins followed by ATP acyl phosphate probe addition and measured after 10 mins by LC-MS/MS analysis
# Calcium/calmodulin-dependent protein kinase type II subunit gamma, sequence (Q13555 whole entry, the tested form may be a part): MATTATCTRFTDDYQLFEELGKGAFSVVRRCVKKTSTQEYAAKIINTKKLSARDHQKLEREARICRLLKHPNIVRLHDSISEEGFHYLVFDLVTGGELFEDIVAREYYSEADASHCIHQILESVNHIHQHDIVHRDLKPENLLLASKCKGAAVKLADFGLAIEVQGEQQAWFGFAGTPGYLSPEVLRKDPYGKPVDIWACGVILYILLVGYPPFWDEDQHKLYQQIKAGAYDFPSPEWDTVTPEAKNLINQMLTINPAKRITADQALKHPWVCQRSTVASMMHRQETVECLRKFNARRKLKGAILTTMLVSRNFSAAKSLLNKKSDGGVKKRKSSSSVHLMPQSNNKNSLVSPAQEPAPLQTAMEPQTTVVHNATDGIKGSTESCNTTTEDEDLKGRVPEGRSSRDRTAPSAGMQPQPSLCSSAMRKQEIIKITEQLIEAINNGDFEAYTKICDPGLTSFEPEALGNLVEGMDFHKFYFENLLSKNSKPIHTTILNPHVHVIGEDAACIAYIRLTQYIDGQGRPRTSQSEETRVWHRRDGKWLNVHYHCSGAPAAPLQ
# Summary of the method: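 KiNativ profiling in HeLa lysate (5 mg/mL total protein). Lysate incubated 15 min with inhibitor at 50, 10, 2, 0.8 or 0 μM. ATP or ADP acylphosphate probe then added (5 μM final) and reacted 10 min. Reaction stopped with urea and analysed by targeted MS, using up to four fragment ions per kinase peptide-probe conjugate. % inhibition taken against untreated lysate. Run in duplicate.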
# [7] = molecular target: Serine/threonine-protein kinase tousled-like 2 (Homo sapiens, UniProt Q86UE8); test: Inhibition of TLK2 in human HeLa cells lysate at 2 uM pre incubated for 15 mins followed by ADP acyl phosphate probe addition and measured after 10 mins by LC-MS/MS analysis relative to control; details: time 25.0 min
# Serine/threonine-protein kinase tousled-like 2, sequence (Q86UE8 whole entry, looked up): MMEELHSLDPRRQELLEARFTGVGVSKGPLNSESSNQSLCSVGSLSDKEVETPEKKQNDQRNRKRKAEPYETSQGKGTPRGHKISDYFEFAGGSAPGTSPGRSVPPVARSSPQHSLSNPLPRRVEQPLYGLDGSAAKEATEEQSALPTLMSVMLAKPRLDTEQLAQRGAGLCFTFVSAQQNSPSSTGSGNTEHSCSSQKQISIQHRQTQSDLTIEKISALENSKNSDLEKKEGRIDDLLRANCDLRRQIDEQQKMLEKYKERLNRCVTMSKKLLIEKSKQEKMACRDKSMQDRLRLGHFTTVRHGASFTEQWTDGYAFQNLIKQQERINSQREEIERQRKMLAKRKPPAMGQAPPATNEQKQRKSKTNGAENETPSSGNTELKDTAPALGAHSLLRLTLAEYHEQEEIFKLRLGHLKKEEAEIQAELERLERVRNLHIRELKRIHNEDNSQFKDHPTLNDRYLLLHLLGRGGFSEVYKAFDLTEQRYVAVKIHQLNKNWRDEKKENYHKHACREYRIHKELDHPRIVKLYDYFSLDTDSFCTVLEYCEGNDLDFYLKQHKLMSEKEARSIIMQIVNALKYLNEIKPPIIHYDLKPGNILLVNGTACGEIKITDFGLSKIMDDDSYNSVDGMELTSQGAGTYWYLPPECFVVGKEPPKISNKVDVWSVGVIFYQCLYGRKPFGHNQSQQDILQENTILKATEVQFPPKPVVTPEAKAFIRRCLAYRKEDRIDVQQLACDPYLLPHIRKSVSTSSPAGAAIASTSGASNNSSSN
# [8] = molecular target: Serine/threonine-protein kinase Nek8 (Homo sapiens) (UniProt Q86SG6); test: Inhibition of NEK8 in human HeLa cells lysate at 2 uM pre incubated for 15 mins followed by ADP acyl phosphate probe addition and measured after 10 mins by LC-MS/MS analysis relative to control; details: time 25.0 min
# Serine/threonine-protein kinase Nek8 (Homo sapiens), sequence (Q86SG6 whole entry): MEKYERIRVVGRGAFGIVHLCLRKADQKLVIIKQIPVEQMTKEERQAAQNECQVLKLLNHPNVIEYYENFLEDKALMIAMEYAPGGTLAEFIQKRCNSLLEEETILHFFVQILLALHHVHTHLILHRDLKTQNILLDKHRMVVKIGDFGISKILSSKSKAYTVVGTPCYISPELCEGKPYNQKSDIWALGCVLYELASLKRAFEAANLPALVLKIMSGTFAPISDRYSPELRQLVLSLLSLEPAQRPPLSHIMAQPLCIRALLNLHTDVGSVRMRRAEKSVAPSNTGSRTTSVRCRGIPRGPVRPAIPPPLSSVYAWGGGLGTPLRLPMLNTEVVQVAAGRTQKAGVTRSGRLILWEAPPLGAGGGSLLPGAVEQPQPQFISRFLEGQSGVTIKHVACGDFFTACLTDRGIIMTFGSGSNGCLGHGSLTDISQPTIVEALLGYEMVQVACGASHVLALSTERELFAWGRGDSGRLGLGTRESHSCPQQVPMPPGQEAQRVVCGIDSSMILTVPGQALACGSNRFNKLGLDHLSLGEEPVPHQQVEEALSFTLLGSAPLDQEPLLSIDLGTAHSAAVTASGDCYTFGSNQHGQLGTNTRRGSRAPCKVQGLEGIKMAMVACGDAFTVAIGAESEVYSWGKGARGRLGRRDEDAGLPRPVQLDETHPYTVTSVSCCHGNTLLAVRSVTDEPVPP
# [9] = molecular target: Mitogen-activated protein kinase 14 (Homo sapiens, UniProt Q16539); test: Inhibition of P38a interaction site in human HeLa cells lysate pre incubated for 15 mins followed by ATP acyl phosphate probe addition and measured after 10 mins by LC-MS/MS analysis
# Mitogen-activated protein kinase 14, sequence (Q16539 whole entry): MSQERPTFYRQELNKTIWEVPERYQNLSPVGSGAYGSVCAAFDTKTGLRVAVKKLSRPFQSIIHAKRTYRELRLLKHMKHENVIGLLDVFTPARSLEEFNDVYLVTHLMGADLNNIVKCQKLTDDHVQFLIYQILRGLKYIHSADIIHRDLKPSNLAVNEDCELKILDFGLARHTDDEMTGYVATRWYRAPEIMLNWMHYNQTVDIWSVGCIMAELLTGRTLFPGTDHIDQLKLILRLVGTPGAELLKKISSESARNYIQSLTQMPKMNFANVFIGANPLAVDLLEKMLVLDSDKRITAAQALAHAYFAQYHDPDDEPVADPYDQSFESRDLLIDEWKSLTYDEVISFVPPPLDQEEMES
# [10] = molecular target: Serine/threonine-protein kinase 38 (Homo sapiens, UniProt Q15208); test: Inhibition of NDR1 in human HeLa cells lysate pre incubated for 15 mins followed by ATP acyl phosphate probe addition and measured after 10 mins by LC-MS/MS analysis
# Serine/threonine-protein kinase 38, sequence (Q15208 whole entry): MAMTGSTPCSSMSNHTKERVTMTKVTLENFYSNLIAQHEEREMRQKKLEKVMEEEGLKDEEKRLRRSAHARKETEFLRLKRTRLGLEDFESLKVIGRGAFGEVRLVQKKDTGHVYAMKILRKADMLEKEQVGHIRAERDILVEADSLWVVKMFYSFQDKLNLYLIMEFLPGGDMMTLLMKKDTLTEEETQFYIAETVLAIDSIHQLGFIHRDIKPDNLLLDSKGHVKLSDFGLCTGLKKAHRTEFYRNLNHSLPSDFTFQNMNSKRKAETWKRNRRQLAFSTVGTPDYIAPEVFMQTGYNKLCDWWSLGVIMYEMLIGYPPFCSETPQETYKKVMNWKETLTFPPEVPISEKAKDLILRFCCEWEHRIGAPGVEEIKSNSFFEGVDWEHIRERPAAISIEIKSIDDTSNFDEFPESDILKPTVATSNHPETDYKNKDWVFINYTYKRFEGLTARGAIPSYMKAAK
smiles,measurement,setting,value
CCOc1cc(N2CCC(O)CC2)ccc1Nc1ncc2c(n1)N(C)c1ccccc1C(=O)N2C,inhibition,[1],24%
same,inhibition,[2],4.4%
same,inhibition,[3],20.8%
same,inhibition,[4],15.6%
same,IC50,[5],> 50 µM
same,IC50,[6],> 50 µM
same,inhibition,[7],7.3%
same,inhibition,[8],30.2%
same,IC50,[9],> 50 µM
same,IC50,[10],> 50 µM
